The subject of assay [1] is Mus musculus. Nature of the assay: Specific Incorporation (cpm/mg of melanin) of melanin after isolation from tumor after ip injection at 180 min of assay. It is filed as functional. The gist of the method: (§1)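 Mice (female C57Bl/6, s.c. B16 melanoma, two weeks) received 10 μCi [2-14C]TU and were euthanized at the noted times. Tumours were weighed, frozen, homogenized in 1% acetic acid–ethanol (30:70) and centrifuged. Melanosomal melanin was purified on a sucrose density gradient, dried to constant weight, and radioactivity was expressed as cpm/mg melanin.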

For assay [2], the species on record is Mus musculus. Nature of the assay: HPCL quantitation of resulting degradation product, pyrrole-2,3,5-tricarboxylic acid (PTCA) content after tumor isolation at 180 min of assay. It is filed as functional, organism-based. In a few lines:
(§2)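 B16 tumours were grown s.c. in female C57Bl/6 mice, which were given 10 μCi [2-14C]TU two weeks later. At each time point, melanosomes were isolated by sucrose density gradient ultracentrifugation. 4 mg was oxidized with alkaline H2O2 (1 M NaOH, 30% H2O2) for 3 h at 25 °C. PTCA was quantified by HPLC with 280 nm detection and expressed per mg.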

The subject of assay [3] is Mus musculus. Nature of the assay: Specific Incorporation (cpm/mg of melanin) of melanin after isolation from tumor after ip injection at 90 min of assay. In kind it is functional. In a few lines: as §1
Assay [4] is filed under the species Mus musculus. Nature of the assay: HPCL quantitation of resulting degradation product, pyrrole-2,3,5-tricarboxylic acid (PTCA) content after tumor isolation at 0 min of assay. It is filed as functional, organism-based. The gist of the method: as §2
Assay [5] concerns Mus musculus. Nature of the assay: Absorbance at 350 nM of a solution of melanosomes obtained by treatment in hot alkali from tumor after ip injection at 90 min of assay as a measure of pigment content of tissue. It is filed as functional.
The species entered for assay [6] is Mus musculus. Nature of the assay: HPCL quantitation of resulting degradation product, pyrrole-2,3,5-tricarboxylic acid (PTCA) content after tumor isolation at 30 min of assay. It is filed as functional, organism-based. In a few lines:
as §2

Assay [7] relates to Mus musculus. Nature of the assay: Absorbance at 350 nM of a solution of melanosomes obtained by treatment in hot alkali from tumor after ip injection at 180 min of assay as a measure of pigment content of tissue. It is filed as functional.
Assay [8] concerns Mus musculus. Nature of the assay: Absorbance at 350 nM of a solution of melanosomes obtained by treatment in hot alkali from tumor after ip injection at 0 min of assay as a measure of pigment content of tissue. In kind it is functional.
In assay [9] the test system is Mus musculus. Nature of the assay: Specific Incorporation (cpm/mg of melanin) of melanin after isolation from tumor after ip injection at 30 min of assay. In kind it is functional. The gist of the method: as §1
Assay [10] is filed under the species Mus musculus. Nature of the assay: HPCL quantitation of resulting degradation product, pyrrole-2,3,5-tricarboxylic acid (PTCA) content after tumor isolation at 90 min of assay. It is filed as functional, organism-based. The gist of the method:
as §2

In assay [11] the test system is Mus musculus. Nature of the assay: Absorbance at 350 nM of a solution of melanosomes […] from tumor after ip injection at 30 min of assay as a measure of pigment content of tissue. In kind it is functional.

Consider `O=c1cc[nH]c(=S)[nH]1` [THIOURACIL], for which the Specific incorporation in the assay on Mus musculus [1] was 2300 c.p.m. (mg of melanin)-1; with Mus musculus [3] it was 2600 c.p.m. (mg of melanin)-1; in the assay on Mus musculus [9], 2500 c.p.m. (mg of melanin)-1. In addition, the Concentration stood at 589 ng/mg in the assay filed under Mus musculus [2], 1120 ng/mg in the assay filed under Mus musculus [4], 493 ng/mg in the assay listed under Mus musculus [6] and 560 ng/mg in the assay listed under Mus musculus [10]. In addition, the Activity was found to be 0.036 in the assay with Mus musculus [5], 0.043 in the assay with Mus musculus [7], 0.071 with Mus musculus [8] and 0.032 with Mus musculus [11].

The values are drawn from ChEMBL document CHEMBL1129737, “Mechanism of selective incorporation of the melanoma seeker 2-thiouracil into growing melanin” (1996).
